From publication PMC8148065 (Acta Pharmaceutica Sinica. B, 2020)
Entries after “also recorded” stand apart in the source; their conditions may differ.

Assays:
[1] = target: T1, recombinant HMGCR protein (Homo sapiens, UniProt P04035); assay: HMG-CoA reductase activity assay; assay type: biochemical
T1 sequence (P04035 426-888 limits assumed): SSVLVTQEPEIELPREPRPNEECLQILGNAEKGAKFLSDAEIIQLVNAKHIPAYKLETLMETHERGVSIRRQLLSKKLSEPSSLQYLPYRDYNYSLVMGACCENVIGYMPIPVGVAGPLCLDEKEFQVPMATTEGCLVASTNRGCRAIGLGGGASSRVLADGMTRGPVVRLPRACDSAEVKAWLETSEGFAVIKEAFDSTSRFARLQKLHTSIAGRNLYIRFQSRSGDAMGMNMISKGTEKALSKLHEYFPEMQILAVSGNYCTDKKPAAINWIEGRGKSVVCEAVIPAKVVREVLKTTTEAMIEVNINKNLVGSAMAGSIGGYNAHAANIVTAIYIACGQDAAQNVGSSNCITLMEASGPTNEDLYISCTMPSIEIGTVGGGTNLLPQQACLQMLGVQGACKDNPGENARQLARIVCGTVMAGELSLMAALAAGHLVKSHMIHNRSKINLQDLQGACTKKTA

[2] = Chemical stability in saline; assay type: physicochemical; details: pH 7.4, 37 °C, 24 h
[3] = In vitro metabolic stability in mouse liver microsomes; assay type: in vitro ADME; details: for half-life at 1 μmol/L: pH 7.4
Method in brief: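 Mouse liver microsomes (0.5 mg/mL) were incubated with the test compound (1 μmol/L) and an NADPH regeneration system in phosphate buffer (1.0 mmol/L EDTA), pH 7.4. The reaction was started with NADPH and quenched at 5, 15, 30 and 45 min with acetonitrile plus internal standard. Samples were centrifuged, diluted in water and quantified by LC–MS/MS. t1/2 and CLint are means of duplicates.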

HMGCR [4] = target: T2, HMGCR (Mus musculus, UniProt Q01237); assay: Hepatic HMGCR level by Western blot in MFD-fed mice; assay type: in vivo, C57BL/6 mice; details: 20 mg/kg p.o. once daily 5 weeks, 16 h after final gavage
T2 sequence (Q01237 1-887): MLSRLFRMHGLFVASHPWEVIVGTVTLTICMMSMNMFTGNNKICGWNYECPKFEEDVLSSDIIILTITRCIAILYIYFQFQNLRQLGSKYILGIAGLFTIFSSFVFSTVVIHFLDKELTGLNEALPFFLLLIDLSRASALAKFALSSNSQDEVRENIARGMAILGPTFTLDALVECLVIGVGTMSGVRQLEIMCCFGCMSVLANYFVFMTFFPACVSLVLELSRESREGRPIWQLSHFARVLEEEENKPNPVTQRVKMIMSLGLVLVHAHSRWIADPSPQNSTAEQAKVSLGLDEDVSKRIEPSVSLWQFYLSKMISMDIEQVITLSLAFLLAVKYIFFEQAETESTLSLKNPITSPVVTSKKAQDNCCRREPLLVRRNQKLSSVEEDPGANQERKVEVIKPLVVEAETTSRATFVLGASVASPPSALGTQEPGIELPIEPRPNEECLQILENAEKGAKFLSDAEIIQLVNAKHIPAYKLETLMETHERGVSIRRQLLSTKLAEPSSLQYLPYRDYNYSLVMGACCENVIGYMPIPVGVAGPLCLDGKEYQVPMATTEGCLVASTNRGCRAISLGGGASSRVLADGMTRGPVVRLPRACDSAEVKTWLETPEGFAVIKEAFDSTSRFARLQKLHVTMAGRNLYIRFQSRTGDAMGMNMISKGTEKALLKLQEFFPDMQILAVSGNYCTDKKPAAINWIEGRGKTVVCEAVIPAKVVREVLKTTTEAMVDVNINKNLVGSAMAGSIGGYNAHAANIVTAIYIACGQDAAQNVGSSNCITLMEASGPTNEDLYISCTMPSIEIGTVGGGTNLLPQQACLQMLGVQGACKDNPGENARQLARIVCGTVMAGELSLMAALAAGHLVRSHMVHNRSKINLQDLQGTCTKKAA

[5] = system: MFD-induced hypercholesterolemia; assay: MFD-induced mouse model of hypercholesterolemia; assay type: in vivo, C57BL/6 mice; details: MFD mice
Method in brief: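 Male C57BL/6 mice (20–24 g) were fed medium-fat diet (12% fat, 0.5% sodium cholate, 1.25% cholesterol) with 3 weeks' induction. Survival, body weight and food intake were logged weekly. Sixteen hours post-dose, retro-orbital serum TC, LDL-C and TG were measured on an automated analyser (one-way ANOVA, mean ± SD).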

HMGCR [6] = target: T3, HMGCR (Homo sapiens, UniProt P04035); assay: Western blot of HMGCR level in HepG2 cells; assay type: cell-based
T3 sequence (P04035 1-888): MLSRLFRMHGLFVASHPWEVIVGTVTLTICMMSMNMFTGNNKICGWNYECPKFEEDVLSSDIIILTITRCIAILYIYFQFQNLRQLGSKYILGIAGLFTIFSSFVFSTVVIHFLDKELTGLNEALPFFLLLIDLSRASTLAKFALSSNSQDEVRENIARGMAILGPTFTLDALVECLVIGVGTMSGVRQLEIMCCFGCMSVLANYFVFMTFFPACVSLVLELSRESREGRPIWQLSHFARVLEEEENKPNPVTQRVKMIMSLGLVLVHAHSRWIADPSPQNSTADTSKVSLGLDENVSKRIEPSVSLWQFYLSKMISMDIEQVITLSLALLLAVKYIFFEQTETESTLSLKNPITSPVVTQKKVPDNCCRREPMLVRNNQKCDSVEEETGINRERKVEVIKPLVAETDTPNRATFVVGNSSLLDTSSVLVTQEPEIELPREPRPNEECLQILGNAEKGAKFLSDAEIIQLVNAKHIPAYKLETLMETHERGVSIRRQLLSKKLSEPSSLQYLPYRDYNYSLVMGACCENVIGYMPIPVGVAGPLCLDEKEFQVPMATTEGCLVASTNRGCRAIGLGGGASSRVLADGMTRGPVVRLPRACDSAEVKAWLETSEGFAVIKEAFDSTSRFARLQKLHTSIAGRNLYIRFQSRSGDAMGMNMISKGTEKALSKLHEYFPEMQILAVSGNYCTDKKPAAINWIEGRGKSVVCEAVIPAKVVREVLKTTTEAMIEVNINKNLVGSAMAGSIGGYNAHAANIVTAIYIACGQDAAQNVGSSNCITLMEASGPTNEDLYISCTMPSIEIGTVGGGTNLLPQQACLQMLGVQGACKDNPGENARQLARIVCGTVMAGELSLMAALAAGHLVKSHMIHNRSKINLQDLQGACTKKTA

[7] = previously reported in mice ref 53; cited from earlier work

C[C@H]1C=C2C=C[C@H](C)[C@H](CC[C@@H]3C[C@@H](O)CC(=O)O3)[C@H]2[C@@H](OC(=O)NCCCOCCOCCOCCCNc2cccc3c2C(=O)N(C2CCC(=O)NC2=O)C3=O)C1 (stereo partly drawn) [Compound 16a, (1S,3R,7S,8S,8aR)-8-(2-((2R,4R)-4-Hydroxy-6-oxotetrahydro-2H-pyran-2-yl)ethyl)-3,7-dimethyl-1,2,3,7,8,8a-hexahydronaphthalen-1-yl (3-(2-(2-(3-((2-(2,6-dioxopiperidin-3-yl)-1,3-dioxoisoindolin-4-yl)amino)propoxy)ethoxy)ethoxy)propyl)carbamate]
IC50 [1]: 1250 nM

C[C@H]1C=C2C=C[C@H](C)[C@H](CC[C@@H]3C[C@@H](O)CC(=O)O3)[C@H]2[C@@H](OC(=O)NCCOCCOCCNc2cccc3c2C(=O)N(C2CCC(=O)NC2=O)C3=O)C1 (stereo partly drawn) [Compound 16b, (1S,3R,7S,8S,8aR)-8-(2-((2R,4R)-4-Hydroxy-6-oxotetrahydro-2H-pyran-2-yl)ethyl)-3,7-dimethyl-1,2,3,7,8,8a-hexahydronaphthalen-1-yl (2-(2-(2-((2-(2,6-dioxopiperidin-3-yl)-1,3-dioxoisoindolin-4-yl)amino)ethoxy)ethoxy)ethyl)carbamate]
Chemical stability (decomposition) [2]: over half decomposition
IC50 [1]: 1880 nM

C[C@H]1C=C2C=C[C@H](C)[C@H](CC[C@@H]3C[C@@H](O)CC(=O)O3)[C@H]2[C@@H](OC(=O)NCCCNc2cccc3c2C(=O)N(C2CCC(=O)NC2=O)C3=O)C1 (stereo partly drawn) [Compound 16c, (1S,3R,7S,8S,8aR)-8-(2-((2R,4R)-4-Hydroxy-6-oxotetrahydro-2H-pyran-2-yl)ethyl)-3,7-dimethyl-1,2,3,7,8,8a-hexahydronaphthalen-1-yl (3-((2-(2,6-dioxopiperidin-3-yl)-1,3-dioxoisoindolin-4-yl)amino)propyl)carbamate]
IC50 [1]: 2490 nM

Cc1ncsc1-c1ccc(CNC(=O)[C@@H]2C[C@@H](O)CN2C(=O)[C@@H](NC(=O)CCCCCCCNC(=O)O[C@H]2C[C@@H](C)C=C3C=C[C@H](C)[C@H](CC[C@@H]4C[C@@H](O)CC(=O)O4)[C@H]32)C(C)(C)C)cc1 [Compound 21a, (1S,3R,7S,8S,8aR)-8-(2-((2R,4R)-4-Hydroxy-6-oxotetrahydro-2H-pyran-2-yl)ethyl)-3,7-dimethyl-1,2,3,7,8,8a-hexahydronaphthalen-1-yl (8-(((S)-1-((2S,4R)-4-hydroxy-2-((4-(4-methylthiazol-5-yl)benzyl)carbamoyl)pyrrolidin-1-yl)-3,3-dimethyl-1-oxobutan-2-yl)amino)-8-oxooctyl)carbamate]
IC50 [1]: 1560 nM

Cc1ncsc1-c1ccc(CNC(=O)[C@@H]2C[C@@H](O)CN2C(=O)[C@@H](NC(=O)CCCCCCCCCCNC(=O)O[C@H]2C[C@@H](C)C=C3C=C[C@H](C)[C@H](CC[C@@H]4C[C@@H](O)CC(=O)O4)[C@H]32)C(C)(C)C)cc1 [Compound 21b, (1S,3R,7S,8S,8aR)-8-(2-((2R,4R)-4-Hydroxy-6-oxotetrahydro-2H-pyran-2-yl)ethyl)-3,7-dimethyl-1,2,3,7,8,8a-hexahydronaphthalen-1-yl (11-(((S)-1-((2S,4R)-4-hydroxy-2-((4-(4-methylthiazol-5-yl)benzyl)carbamoyl)pyrrolidin-1-yl)-3,3-dimethyl-1-oxobutan-2-yl)amino)-11-oxoundecyl)carbamate]
half-life at 1 μmol/L ([3]; mouse, liver microsomes): 4.18 min
CLint scaled at 1 μmol/L ([3]; mouse, liver microsomes, pH 7.4, CLint (mL/min/kg), mouse liver microsomes, mean of duplicate): 416 mL/min/kg
Hepatic HMGCR level (HMGCR [4]): robust HMGCR degradation
Serum total cholesterol (TC), LDL-C and triglyceride (TG) ([5]; 20 mg/kg p.o. once daily, 5 weeks): moderate decrease
Serum TC and cholesteryl esters ([5]; 60 mg/kg p.o. once daily, 5 weeks): significantly reduced to lower levels
Hepatic TC and TG ([5]; 20 or 60 mg/kg p.o. once daily, 5 weeks): reduced hepatic TC and TG in a dose-dependent manner
Tolerability (body weight and food intake) ([5]; oral once a day for 5 weeks): well tolerated; also recorded: no apparent change of body weight and food intake
Steatosis and lipid deposition in liver sections (H&E, oil red O) ([5]; p.o. once daily, 5 weeks): ameliorated MFD-induced steatosis and lipid deposition
IC50 [1]: 1320 nM
Dmax at 1 µM (HMGCR [6]; HepG2, read-out: maximum degradation (Dmax)): 56%

CC[C@H](C)C(=O)O[C@H]1C[C@@H](C)C=C2C=C[C@H](C)[C@H](CC[C@@H]3C[C@@H](O)CC(=O)O3)[C@H]21 [Lovastatin, lovastatin, reference compound]
CLint ([3]; mouse liver microsomes, mean of duplicate): 7516 mL/min/kg
half-life at 1 μmol/L ([3]; mouse, liver microsomes): 0.73 min
Hepatic HMGCR level (HMGCR [4]): retained high HMGCR level
Tmax [7]: 120 min
Effect on HMGCR expression (HMGCR [6]; HepG2 cells, range of concentrations (0.1, 1, 3, 10 μmol/L), 16 h): remarkably upregulated HMGCR in a dose-dependent manner

CC[C@H](C)C(=O)O[C@H]1C[C@@H](C)C=C2C=C[C@H](C)[C@H](CC[C@@H](O)C[C@@H](O)CC(=O)O)[C@H]21 [lovastatin acid]
Tmax [7]: 90 min
